The values that follow come from PMC9547662 (Investigational new drugs, 2018).

The subject of assay [1] is MM.1S cells. The assay can be described thus: MTS assay of cell growth in MM.1S cells. Type of assay: cell-based, human.
Assay [2] deals with U266 cells. The assay can be described thus: Detection of mitochondrial superoxide. To be noted: 24 hours. Type of assay: cell-based, human.
The test system of assay [3] is U266 cells. The assay can be described thus: MTS assay of cell growth in U266 cells. The assay is classed as cell-based, human. The conditions noted are these: 5μM single agent, 24, 48 and 72 hours.
The test system of assay [4] is U266 cells. The assay can be described thus: Viability by DAPI staining. To be noted: 5μM, 24 hours. Type of assay: cell-based, human. Put shortly:
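Over 24 hours, U266 cells (RPMI 1640, 10% heat-inactivated FBS, 1% L-glutamine, penicillin-streptomycin; 5% CO2, 37°C) were treated with test compound at 5μM, alone or with 200μM pyocyanin. Vehicle was the negative control and 200μM pyocyanin the positive control. Cells were stained with DAPI, and viability was scored by flow cytometry as percentage DAPI-negative. Mean and SEM are reported.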

For assay [5], the system named is ARE/Nrf2 transcriptional activity. The assay can be described thus: ARE/NRF2 luciferase reporter assay in ARE/HepG2/Luciferase reporter cells. Type of assay: cell-based. The conditions noted are these: 24 hours; for IC50: read-out: IC50 in HepG2 ARE/NRF2 reporter assay, 200μM t-BHQ, compounds 20nM to 10μM. In a few lines:
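HepG2 ARE-luciferase reporter cells (7,000/well) cultured 24 h before test compound; t-BHQ added 30 min later; 24 h at […]; one-step luciferase reagent, luminescence read. Screen: 5μM, 200 or 500μM t-BHQ, two independent runs, Z-scores normalized to mean of compound-treated wells. Dose-response: […] serial dilutions 20nM–10μM plus 200μM t-BHQ; 0.5% DMSO control; percent of DMSO control.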

Assay [6] deals with NRF2 nuclear translocation. The assay can be described thus: NRF2 nuclear translocation high-content screen in HepG2 cells. To be noted: 0.625-10μM compound + 200μM t-BHQ, 2 hours. The assay is classed as cell-based.
The subject of assay [7] is MM.1S cells. The assay can be described thus: Detection of mitochondrial superoxide. The assay is classed as cell-based, human. The conditions noted are these: 24 hours; for mitochondrial superoxide induction (rank among six drug candidates): 0.6, 1.25, 2.5 and 5μM.
Assay [8] concerns NRF2 nuclear translocation. The assay can be described thus: NRF2 nuclear translocation assay in MM.1S cells. The assay is classed as cell-based, human. To be noted: 2 hours, no t-BHQ. Put shortly:
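MM.1S cells (300,000/well) exposed 2 h to test compound, DMSO or 2 mM N-acetyl-L-cysteine; fixed 4% PFA 30 min, permeabilized/blocked (2% BSA, 0.1% Triton X-100) 30 min; stained with Hoechst 33342 (4ug/mL) and NRF2-Alexa Fluor 488 antibody (1:1000); high-content imaging and image analysis; NRF2 inhibition expressed as Z-scores.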

On to brusatol, for which the cell growth entry in assay [1] (5μM single agent, 24, 48 and 72 hours) is given as “efficiently suppressed growth”; in assay [3], “efficiently suppressed growth”. The mitochondrial superoxide levels entry in assay [2] (5μM) is reported as “increased superoxide levels”. Besides, in assay [4], the “viability (percentage of DAPI-negative viable cells)” value is “decreased viability”.

Regarding `C=CCc1cccc(/C=N/NC(=O)CN2CCN(Cc3ccccc3)CC2)c1O` [PAC-1], the IC50 in assay [5] stood at 2700 nM.

Consider `CC(C)(C)c1cc(O)ccc1O` [t-BHQ, tert-butylhydroquinone], for which the “induction of NRF2 transcriptional activity” value in assay [5] (200μM or 500μM t-BHQ, HepG2 cells) is “robust induction of NRF2 transcriptional activity”.

`Cc1ccc(NC(=O)c2cccc(C(C)(C)C#N)c2)cc1Nc1ccc2ncn(C)c(=O)c2c1` [AZ-628]: the cell growth result in assay [1] (2.5μM and 5μM, 48 hours) is “significant inhibition of cell growth”. Moreover, in assay [5], the IC50 was 1000 nM. Besides, the “effect on nuclear translocation of NRF2 (ratio of cytoplasmic to nuclear NRF2)” value (“effect … (ratio of cytoplasmic to nuclear NRF2)” for short) in assay [6] was “affected nuclear translocation of NRF2”. Moreover, the “mitochondrial superoxide induction (rank among six drug candidates)” value in assay [7] is listed as “followed by AZ-628”.

As to `Cn1c2cccc(=O)c-2nc2ccccc21` [Pyocyanin, pyocyanin], the mitochondrial superoxide induction result in assay [2] (serial dilutions 0 to 300μM) was “efficient and dose-dependent induction of mitochondrial superoxide”; in assay [7] (serial dilutions 0 to 300μM), “efficient and dose-dependent induction of mitochondrial superoxide”.

`O=C1NCCc2[nH]c(-c3ccncc3)cc21` [PHA-767491]: in assay [1] (2.5μM and 5μM, 48 hours), the cell growth result is listed as “significant inhibition of cell growth”. The IC50 in assay [5] worked out at 2410 nM. The “effect … (ratio of cytoplasmic to nuclear NRF2)” value in assay [6] is listed as “affected nuclear translocation of NRF2”. Also, the “mitochondrial superoxide induction (rank among six drug candidates)” value in assay [7] was “most potent superoxide inducer”.

As to `N#C/C(=C(/N)Sc1ccc(N)cc1)c1ccccc1C(F)(F)F` [SL-327], the “effect on nuclear translocation of NRF2” value in assay [8] is recorded as “anticipated inhibitory effect on nuclear translocation of NRF2”. For the same compound, the IC50 in assay [5] stood at 310 nM. The “effect … (ratio of cytoplasmic to nuclear NRF2)” value in assay [6] is reported as “affected nuclear translocation of NRF2”. Besides, the “mitochondrial superoxide induction (rank among six drug candidates)” value in assay [7] was “followed by AZ-628 and SL-327”.

Regarding `Cc1ccc(C(=O)Cn2c3c(sc2=N)CCCC3)cc1` [Pifithrin-α, pifithrin-α], in assay [5], the IC50 came out at 160 nM.

As to vitamin B12, in assay [5], the IC50 is 620 nM.
